For 55 compounds, B-score results are on record in PubChem BioAssay AID463111 (Johns Hopkins Ion Channel Center, 2010).

The campaign covered roughly 310,000 compounds. About 2,800 (0.9%) were called active. This is one part of a sample in which actives are shown more often than they occur.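 The calls were made as follows: active = B-score of the integrated calcium signal more than 4 SD below the library mean, with starting fluorescence not abnormally high; inactive = the rest.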

The test is described as follows: enhancers of RGS4 function in calcium signaling – cell-based, HEK293 M3R inducible RGS4, calcium flux, primary screen (AID 463111).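 As to B-score: negative B-score means reduced calcium response which marks RGS4 activation or potentiation.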 Conditions: HEK293 M3R/inducible RGS4, carbachol calcium flux Fluo4, at 10 µM; active compounds read low. A digest of the protocol:
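Detection: kinetic calcium fluorescence imaging with Fluo4-AM dye, 2 µM / Material: HEK293 cells with stable M3R and inducible RGS4 / Schedule: recording 10 s baseline at 1 Hz, 100 s post-agonist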
With `O=C(CCCCCn1c(=S)[nH]c2cc3c(cc2c1=O)OCO3)N1CCN(c2ccc(F)cc2)CC1`, the B-score entry was “inactive”.
As to `Cc1cc(C(=O)OCC(=O)Nc2ccc(F)c(F)c2)c(C)o1`, the B-score result was “inactive”.
In the case of `CCN1C(=O)/C(=C2/Sc3ccccc3N2CCCS(=O)(=O)O)SC1=S`, the B-score entry was “inactive”.
`Cc1ccc(C)c(N2CCN(C(=O)CCc3nc4ccccc4[nH]3)CC2)c1`: the B-score entry was “inactive”.
To `CCS(=O)(=O)C1=NSC2=NC(=O)/C(=C\c3cc(C)n(-c4cccc(OC)c4)c3C)C(=N)N21` belongs -7.01 (active); to `CCOc1ccc(N2C(=O)Nc3ccccc3C2(O)C(=O)NCc2ccco2)cc1` (stereo not given), “inactive”.
With `COc1ccc(NS(=O)(=O)c2ccc(N3CCN(CCO)CC3)c([N+](=O)[O-])c2)cc1`, the B-score entry is “inactive”.
Next, `O=S(=O)(c1ccc(Br)cc1)n1ccc2ccccc21`: -7.7 (active); `CCCN1CCN(C(=O)CCCNC(=O)c2ccc(Cl)cc2)CC1`: “inactive”.
As for `COC(=O)c1ccccc1NC(=O)CSc1nnnn1C`, the B-score result is “inactive”.
Next, `Cn1nc(C(F)(F)F)c(C(=O)Nc2cccc(C(F)(F)F)c2)c1SCc1ccc(Cl)cc1`: -10.4 (active); `O=C(/C=C/c1ccc(F)cc1)Nc1cccc(S(=O)(=O)Nc2cccc(C(F)(F)F)c2)c1`: “inactive”; `CCC(=O)c1ccc(N2CCN(C(=O)c3cc([N+](=O)[O-])ccc3F)CC2)c(F)c1`: “inactive”.
For `Cc1cc2oc(=O)cc(CN3CCN(Cc4ccccc4)CC3)c2cc1C`, the B-score entry is “inactive”.
To `CSCCC(NS(=O)(=O)c1ccc(C)cc1)C(=O)NCCc1c[nH]c2ccccc12` (stereo not given) belongs “inactive”; to `CC1(C)CC(=O)C=C(N2CCOCC2)C1`, “inactive”.
Next, `CC(C)(C)n1ncc2c(=O)n(Cc3ccc(Cl)cc3)cnc21`: “inactive”.
To `O=C(CN1C(=O)COc2ccccc21)NCCN1CCc2ccccc2C1` belongs “inactive”.
For `Cc1ccc(-c2nn(-c3ccccc3)cc2C(=O)NCCCN2CCCC2=O)cc1`, the B-score result is “inactive”.
Next, `CCc1c(C)sc(NC(=O)c2ccc(Br)o2)c1C(=O)OC`: -10.4 (active).
As for `O=C(N/N=C/c1cccc(OCc2ccccc2)c1)c1ccc(Br)o1`, the B-score is -7.35 (active).
For `COc1ccccc1C(=O)NC(=S)Nc1ccccc1N1CCCCC1`, the B-score entry was “inactive”.
Next, `c1ccc2c(c1)CSc1sccc1C2=C1CCNCC1`: -7.49 (active); `CCOc1ccc(N(C)S(=O)(=O)c2cnc[nH]2)cc1`: “inactive”; `CCC(Oc1ccccc1C)C(=O)Nc1ccc(S(=O)(=O)Nc2cc(C)on2)cc1` (stereo not given): “inactive”.
To `CCc1cccc(C)c1NS(=O)(=O)c1c(C)nc2sccn2c1=O` belongs “inactive”; to `COc1cc(C2OC(c3cc(OC)c(OC)c(OC)c3)C(C)C2C)cc(OC)c1OC` (stereo not given), “inactive”; to `O=C(O)CC(SCC(=O)Nc1ccc(Br)cc1)C(=O)O` (stereo not given), “inactive”.
In the case of `c1ccc(-c2cc3c(NCC4COc5ccccc5O4)ncnc3s2)cc1` (stereo not given), the B-score entry was “inactive”.
To `CN1C=CC=C/C1=C1\SC(=S)N(Cc2ccccc2)C1=O` belongs -9.24 (active); to `Cc1ccc(OCC(=O)NC(C)c2ccccc2)cc1C` (stereo not given), “inactive”.
As to `Cc1ccc(C(=O)N/C(=C\c2cccs2)C(=O)NCCc2ccccn2)cc1C`, the B-score result was “inactive”.
`S=c1[nH]nc(-c2ccc(Cl)cc2)n1CC1CCCO1` (stereo not given): the B-score was -8.73 (active).
As to `COc1ccccc1C(CNC(=O)c1cccc(NS(=O)(=O)c2ccc(Br)cc2)c1)N(C)C` (stereo not given), the B-score is -8.15 (active).
Consider `N[C@@H](Cc1ccccc1)C(=O)N1CCOCC1`, for which the B-score result was “inactive”.
On to `CCOc1ccc(S(=O)(=O)Nc2ccc(C(=O)NCCCN3CCCC3=O)cc2)cc1`, for which the B-score result is “inactive”.
`O=C(NNC(=S)NCc1ccco1)C(c1ccccc1)c1ccccc1`: the B-score result was “inactive”.
Next, `COc1ccc(CCNC(=O)CC2SC(=Nc3cc(C)cc(C)c3)NC2=O)cc1OC` (stereo not given): “inactive”; `COc1ccc(CN(C)C(=O)c2cc(-c3ccc(C)cc3C)nc3ccccc23)c(OC)c1OC`: -11.6 (active).
Next, `CCOC(=O)N1CCN(C(=O)c2nn(-c3ccc(C)cc3)c(=O)c3c2c2ccccc2n3C)CC1`: “inactive”; `O=C(Cn1ncc(N2CCCC2)c(Br)c1=O)c1ccc(Cl)cc1`: “inactive”.
Next, `Cn1nc(C(F)(F)F)c2cc(NC(=O)OCC(C)(C)C)sc21`: “inactive”.
`CN1C(=O)/C(=C/c2ccc(C(=O)NC3CCCC3)cc2)Oc2ccccc21`: the B-score result is “inactive”.
Next, `CC(C)c1ccccc1OCC(O)CN(CC(O)COc1cccc2ccccc12)C(C)C` (stereo not given): -10 (active); `CC1Cc2ccccc2N1CC(=O)Nc1ccc2c(c1)OC(F)(F)O2` (stereo not given): “inactive”; `Oc1ccccc1N1CCN(c2ncnc3sc(-c4ccccc4)cc23)CC1`: -9.36 (active).
`C=CCNC(=O)COC(=O)CNC(=O)c1cc(Cl)cc([N+](=O)[O-])c1`: the B-score result was “inactive”.
As for `O=C(NCCCN1CCOCC1)c1cc2c(s1)CCC2`, the B-score entry was “inactive”.
To `CCCCN1C(=O)/C(=C2/C=CC=CN2C)SC1=S` belongs -8.69 (active); to `Cn1c(N)c(C(=O)COC(=O)c2cnc(Cl)c(Cl)c2)c(=O)n(C)c1=O`, “inactive”.
Regarding `COCCCNC(=S)NC(=O)c1ccccc1`, the B-score entry was “inactive”.
Next, `COc1cccc(/C=N/NC(=O)c2[nH]nc3c2CCc2ccccc2-3)c1O`: “inactive”.
As for `Cc1cc(C)cc(NS(=O)(=O)c2ccc(F)cc2)c1`, the B-score result was “inactive”.
For the compound `COCCn1c(SCC(=O)Nc2nc(C)cs2)nnc1C(C)C`, the B-score entry is “inactive”.
To `COc1cc(/C=C2/SC(=S)N(Cc3ccccc3)C2=O)cc(OC)c1O` belongs “inactive”.
